As a reminder, the pKi is the negative decadic logarithm of the Ki, by convention in mol/L. Read a low pKi as a high Ki. The term pIC50 denotes the negative decadic logarithm of the IC50, by convention in mol/L. A lower pIC50 goes with a large IC50.

For assay [1], the system named is LNCaP. Put plainly: Antiproliferative activity against human LNCAP cells at 0.1 to 50 uM after 120 hrs by MTT assay. In kind it is functional, cell-based. The gist of the method: (§1)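 DU-145, PC-3 and LNCaP cells grown in RPMI with 10% fetal calf serum, 37 °C, 5% CO₂; seeded at 5 × 10³ cells/well, exposed to 0.1–50 µM for 120 h. After PBS wash, MTT (5 mg/mL) in PBS 4 h, formazan dissolved in isopropanol, read at 570 nm. Viability as % of untreated; IC50 from at least three independent dose-response curves.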

Assay [2] relates to Panel NCI-60 (60 carcinoma cell lines). Put plainly: Antiproliferative activity against human NCI60 cells at 10 uM after 48 hrs by SRB assay. The format is functional, cell-based. The gist of the method: (§2)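 NCI one-dose screen at 10 µM across 60 human tumour lines, 48 h exposure; growth given relative to no-drug control and to time-zero cell number, so 0–100 means inhibition and below 0 lethality; 100 means no inhibition.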
Background: In SRB staining, fixed cells bind dye roughly in proportion to their protein.

Assay [3] addresses T1, Alpha-1A adrenergic receptor (Homo sapiens, UniProt P35348).
T1 sequence (P35348 whole entry): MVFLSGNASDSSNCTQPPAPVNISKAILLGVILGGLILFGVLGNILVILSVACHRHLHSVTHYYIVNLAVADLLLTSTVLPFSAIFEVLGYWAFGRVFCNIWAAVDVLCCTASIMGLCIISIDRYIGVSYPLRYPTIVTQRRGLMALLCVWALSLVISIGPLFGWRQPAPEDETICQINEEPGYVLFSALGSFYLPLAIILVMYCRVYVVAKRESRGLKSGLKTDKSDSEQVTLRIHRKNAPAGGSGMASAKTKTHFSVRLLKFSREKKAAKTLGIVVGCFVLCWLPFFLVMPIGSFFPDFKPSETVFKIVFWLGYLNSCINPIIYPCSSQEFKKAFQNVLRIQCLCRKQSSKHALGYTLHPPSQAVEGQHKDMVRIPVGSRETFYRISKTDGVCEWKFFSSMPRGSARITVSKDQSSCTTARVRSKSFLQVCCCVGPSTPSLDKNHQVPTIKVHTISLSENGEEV
Put plainly: Displacement of [3H]prazosin from human alpha1A adrenoceptor expressed in CHO cell membranes after 30 mins. Background: Loss of bound radioactivity is the signal in a displacement assay; it reports binding, not function.

Assay [4] deals with DU-145. Put plainly: Antiproliferative activity against human DU145 cells at 0.1 to 50 uM after 120 hrs by MTT assay. The format is functional, cell-based. The gist of the method: as §1
Assay [5] deals with T2, Alpha-1D adrenergic receptor (Homo sapiens, UniProt P25100).
T2 sequence (P25100 whole entry): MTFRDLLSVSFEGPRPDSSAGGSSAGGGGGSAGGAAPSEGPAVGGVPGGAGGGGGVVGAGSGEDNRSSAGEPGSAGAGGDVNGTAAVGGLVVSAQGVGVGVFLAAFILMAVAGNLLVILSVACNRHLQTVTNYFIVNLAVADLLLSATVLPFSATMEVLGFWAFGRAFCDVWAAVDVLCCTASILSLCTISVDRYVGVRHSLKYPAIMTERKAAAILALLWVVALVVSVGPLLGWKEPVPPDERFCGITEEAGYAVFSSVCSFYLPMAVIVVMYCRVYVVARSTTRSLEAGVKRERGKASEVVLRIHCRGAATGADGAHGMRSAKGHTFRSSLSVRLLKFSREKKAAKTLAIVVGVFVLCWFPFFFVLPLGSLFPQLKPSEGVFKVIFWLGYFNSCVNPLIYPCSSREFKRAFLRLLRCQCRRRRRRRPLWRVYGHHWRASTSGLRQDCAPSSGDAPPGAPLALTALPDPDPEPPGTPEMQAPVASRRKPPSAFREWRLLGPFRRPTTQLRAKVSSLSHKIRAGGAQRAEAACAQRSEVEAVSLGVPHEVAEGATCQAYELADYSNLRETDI
Put plainly: Displacement of [3H]prazosin from human alpha1D adrenoceptor expressed in CHO cell membranes after 30 mins.

Assay [6] has as its system PC-3. Put plainly: Antiproliferative activity against human PC3 cells at 0.1 to 50 uM after 120 hrs by MTT assay. The format is functional, cell-based. An outline of the steps:
as §1
In general terms: Tetrazolium assays rely on reduction of a dye to a coloured formazan, in cell work by metabolically active cells.

In assay [7] the target is T3, Alpha-1B adrenergic receptor (Homo sapiens, UniProt P35368).
T3 sequence (P35368 whole entry): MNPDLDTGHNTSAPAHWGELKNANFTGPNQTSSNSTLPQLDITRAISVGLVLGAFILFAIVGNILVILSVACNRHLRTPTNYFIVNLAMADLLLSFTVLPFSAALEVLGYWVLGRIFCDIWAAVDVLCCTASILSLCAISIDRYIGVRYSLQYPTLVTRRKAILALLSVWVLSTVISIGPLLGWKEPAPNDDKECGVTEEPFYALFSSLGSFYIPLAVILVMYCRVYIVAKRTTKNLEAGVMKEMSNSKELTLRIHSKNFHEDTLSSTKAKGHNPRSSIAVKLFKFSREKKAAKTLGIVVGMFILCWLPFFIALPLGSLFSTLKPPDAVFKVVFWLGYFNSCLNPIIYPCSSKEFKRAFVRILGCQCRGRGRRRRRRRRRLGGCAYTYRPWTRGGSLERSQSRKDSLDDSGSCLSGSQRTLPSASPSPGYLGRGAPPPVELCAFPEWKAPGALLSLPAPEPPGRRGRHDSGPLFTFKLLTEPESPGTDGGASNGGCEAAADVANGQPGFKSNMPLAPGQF
Put plainly: Displacement of [3H]prazosin from human alpha1B adrenoceptor expressed in CHO cell membranes after 30 mins.

Assay [8] concerns LNCaP. Put plainly: Induction of necrosis in human LNCAP cells assessed as loss of plasma membrane integrity at 1 to 10 uM after 24 hrs by trypan blue staining-based Neubauer hemocytometric method. In kind it is functional, cell-based. An outline of the steps:
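LNCaP cells seeded at 1 × 10⁶ cells/well, treated 1–10 µM for 24 h at 37 °C, 5% CO₂; scraped into PBS, mixed 1:1 with 0.5% trypan blue, counted on a Neubauer hemocytometer; percentage of stained cells from at least 3 separate counts.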

Assay [9] concerns PC-3. Put plainly: Antiproliferative activity against human PC3 cells after 120 hrs by MTT assay. The format is functional, cell-based. As to conditions: PC-3, 120 h. The gist of the method: as §1
Assay [10] relates to LNCaP. Put plainly: Antiproliferative activity against human LNCAP cells after 120 hrs by MTT assay. The format is functional, cell-based. An outline of the steps:
as §1

Assay [11] relates to LNCaP. Put plainly: Induction of apoptosis in human LNCAP cells assessed as increase in DNA fragmentation at 10 uM after 24 hrs by spectrophotometer relative to control. In kind it is functional. The gist of the method:
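LNCaP cells seeded at 1 × 10³ cells/well, exposed to compounds (1–10 µM range) for 24 h at 37 °C, 5% CO₂; lysed, supernatant run in Cell Death Detection ELISAplus (biotin anti-histone/peroxidase anti-DNA on streptavidin plate, ABTS substrate 20 min); absorbance 405 nm. DNA fragmentation given as fold increase, treated/untreated absorbance; mean SD of three independent experiments, t-test vs untreated.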

Assay [12] deals with DU-145. Put plainly: Antiproliferative activity against human DU145 cells after 120 hrs by MTT assay. The format is functional, cell-based. Particulars: DU-145, 120 h. The gist of the method:
as §1

Assay [13] deals with DU-145. Put plainly: Antiproliferative activity against human DU145 cells at 10 uM after 48 hrs by SRB assay relative to control. The format is functional. The gist of the method: as §2
The subject of assay [14] is PC-3. Put plainly: Growth inhibition of human PC3 cells at 10 uM after 48 hrs by SRB assay relative to control. The format is functional. Particulars: PC-3, 48 h, read-out: GI. An outline of the steps: as §2
Assay [15] has as its system LNCaP. Put plainly: Prooxidant activity in human LNCAP cells assessed as increase in depletion of intercellular GSH level at 1 to 10 uM after 24 hrs by MCB dye-based spectrofluorometric analysis. In kind it is functional, cell-based. The gist of the method:
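LNCaP cells seeded at 2 × 10⁴ cells/well, treated 1–10 µM for 24 h at 37 °C, 5% CO₂; washed, 50 µM monochlorobimane in PBS 30 min at 37 °C, fluorescence read at excitation 360 nm, emission 465 nm; arbitrary fluorescence units; mean ± SD, three independent experiments.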

Assay [16] has as its system LNCaP. Put plainly: Induction of apoptosis in human LNCAP cells assessed as increase in DNA fragmentation at 1 to 10 uM after 24 hrs by spectrophotometer relative to control. The format is functional. The gist of the method: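 LNCaP cells seeded at 1 × 10³ cells/well, treated 1–10 µM for 24 h at 37 °C, 5% CO₂; lysed 30 min, centrifuged, supernatant ELISA with biotin anti-histone and peroxidase anti-DNA antibodies on streptavidin plate, ABTS 20 min, read 405 nm. Fold increase = treated/untreated absorbance; mean ± SD, three independent experiments.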

In assay [17] the test system is LNCaP. Put plainly: Antioxidant activity in human LNCAP cells assessed as inhibition of t-BuOOH-induced ROS level at 1 to 10 uM after 30 mins by DCFH-DA dye-based spectrofluorometric analysis relative to control. In kind it is functional.

pIC50, pKi: −log10 of the molar value. Active and inactive are the calls of the source. The rule behind the calls is not given here.

With `COc1cc2nc(N3CCC[C@H](NC(=O)c4ccco4)C3)nc(N)c2cc1OC`, the outcome in assay [1], in assay [2], in assay [4] and in [6] was inactive. In addition, the pKi was 9.20 in assay [3], 9.48 in [5] and 9.55 in assay [7].

Consider `COc1cc2nc(N3CCN(C(=O)C4COc5ccccc5O4)CC3)nc(N)c2cc1OC` (configuration not stated) [DOXAZOSIN], for which the result in [8] was inactive. The negative logarithm of the IC50 (pIC50) was 4.92 in [9], 4.98 in [10] and 4.51 in assay [12]. The “fold change (FC)” value in [11] worked out at 2.2.

As to `COc1cc2nc(N3CCC[C@@H](NC4=CC(=O)c5ccccc5C4=O)C3)nc(N)c2cc1OC`, the result in [2] was Active. Besides, the pKi in assay [3] was 6.92; in [5] it was 7.47; in assay [7], 7.60. The pIC50 in [9] was 4.73; in assay [10], 5.24; in assay [12], 4.75. For the same compound, the Activity in assay [13] is 54%. The inhibition of growth at 10 µM in [14] was found to be 45.5%.

Regarding `COc1cc2nc(N3CCC[C@H](N)C3)nc(N)c2cc1OC`, the outcome in assay [8], in assay [15], in assay [1], in [2], in assay [4] and in [6] was inactive. Also, the result in [16] was inactive. For the same compound, the values for the pKi in [3], in assay [5] and in assay [7] were 6.72, 7.55 and 7.26, respectively. Also, the inhibition result in assay [17] was “inactive”.

Take `COc1cc2nc(N3CCC[C@@H](NC(=O)[C@@H]4COc5ccccc5O4)C3)nc(N)c2cc1OC`: the pKi in assay [3] was less than 6.00; in [5], less than 6.00; in assay [7], 6.50.

`COc1cc2nc(N3CCC[C@@H](NC(=O)[C@H]4COc5ccccc5O4)C3)nc(N)c2cc1OC`: the pKi is less than 6.00 in [3], 6.53 in assay [5] and 7.33 in [7].

`COc1cc2nc(N3CCC[C@H](NC(=O)[C@@H]4COc5ccccc5O4)C3)nc(N)c2cc1OC`: the outcome in [1], in [2], in [4] and in [6] was inactive. Further, the values for the pKi in [3], in assay [5] and in assay [7] were 7.48, 7.88 and 8.13, respectively.

Take `COc1cc2nc(N3CCC[C@H](NC(=O)[C@H]4COc5ccccc5O4)C3)nc(N)c2cc1OC`: the result in assay [1], in assay [2], in assay [4] and in assay [6] was inactive. Moreover, the pKi in assay [3] was 7.74; in [5], 7.31; in assay [7] it was 7.20.

Consider `COc1cc2nc(N3CCC[C@@H](NC(=O)c4ccco4)C3)nc(N)c2cc1OC`, for which the result in assay [1], in assay [2], in assay [4] and in assay [6] was inactive. Further, the pKi in [3] is 6.96; in assay [5], 7.43; in assay [7] it was 7.37.

On to `COc1cc2nc(N3CCC[C@@H](N)C3)nc(N)c2cc1OC`, for which the pKi in assay [3] is less than 6.00; in assay [5], 6.99; in [7] it was 6.75.

Values taken from ChEMBL document CHEMBL4138091, “Quinazoline based α1-adrenoreceptor antagonists with potent antiproliferative activity in human prostate cancer cell lines” (Eur J Med Chem, 2017).
